Data published in ChEMBL document CHEMBL4602720, “Degradation versus Inhibition: Development of Proteolysis-Targeting Chimeras for Overcoming Statin-Induced Compensatory Upregulation of 3-Hydroxy-3-methylglutaryl Coenzyme A Reductase” (J Med Chem, 2020).
Activity calls are given as the source filed them. No cut-off for these calls is given here.

Legend:
[1] = biological target: T1, Protein cereblon/3-hydroxy-3-methylglutaryl-coenzyme A reductase (Cricetulus griseus, UniProt P00347+G3H338); test: Protac activity at CRBN/HMGCR in Insig-1/Insig-2 deficient Chinese hamster SRD15 cells assessed as induction of HMGCR degradation after 16 hrs by immunoblotting analysis
T1 sequence (P00347 whole entry): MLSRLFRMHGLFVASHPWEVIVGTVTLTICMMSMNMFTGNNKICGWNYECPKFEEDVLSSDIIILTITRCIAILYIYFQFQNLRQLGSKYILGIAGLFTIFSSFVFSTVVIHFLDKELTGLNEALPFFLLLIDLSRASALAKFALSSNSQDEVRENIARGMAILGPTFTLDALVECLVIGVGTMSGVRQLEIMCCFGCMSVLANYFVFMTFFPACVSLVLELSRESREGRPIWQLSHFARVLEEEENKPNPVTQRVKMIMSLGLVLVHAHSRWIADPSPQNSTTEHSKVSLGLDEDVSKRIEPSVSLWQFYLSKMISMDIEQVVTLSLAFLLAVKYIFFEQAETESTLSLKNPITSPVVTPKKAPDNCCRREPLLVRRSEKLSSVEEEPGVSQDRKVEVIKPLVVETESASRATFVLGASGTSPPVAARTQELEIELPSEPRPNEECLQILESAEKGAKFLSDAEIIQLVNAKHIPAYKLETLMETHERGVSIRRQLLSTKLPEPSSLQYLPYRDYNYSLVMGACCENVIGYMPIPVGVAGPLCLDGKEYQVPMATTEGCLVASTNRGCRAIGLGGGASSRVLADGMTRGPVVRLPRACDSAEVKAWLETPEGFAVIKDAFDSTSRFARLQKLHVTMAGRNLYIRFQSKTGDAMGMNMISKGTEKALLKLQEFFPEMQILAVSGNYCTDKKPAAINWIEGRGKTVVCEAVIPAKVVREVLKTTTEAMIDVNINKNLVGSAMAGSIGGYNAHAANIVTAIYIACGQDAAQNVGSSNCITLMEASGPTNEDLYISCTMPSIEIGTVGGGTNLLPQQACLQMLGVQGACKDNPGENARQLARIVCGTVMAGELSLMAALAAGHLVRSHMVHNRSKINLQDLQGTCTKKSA
T1 sequence (G3H338 whole entry): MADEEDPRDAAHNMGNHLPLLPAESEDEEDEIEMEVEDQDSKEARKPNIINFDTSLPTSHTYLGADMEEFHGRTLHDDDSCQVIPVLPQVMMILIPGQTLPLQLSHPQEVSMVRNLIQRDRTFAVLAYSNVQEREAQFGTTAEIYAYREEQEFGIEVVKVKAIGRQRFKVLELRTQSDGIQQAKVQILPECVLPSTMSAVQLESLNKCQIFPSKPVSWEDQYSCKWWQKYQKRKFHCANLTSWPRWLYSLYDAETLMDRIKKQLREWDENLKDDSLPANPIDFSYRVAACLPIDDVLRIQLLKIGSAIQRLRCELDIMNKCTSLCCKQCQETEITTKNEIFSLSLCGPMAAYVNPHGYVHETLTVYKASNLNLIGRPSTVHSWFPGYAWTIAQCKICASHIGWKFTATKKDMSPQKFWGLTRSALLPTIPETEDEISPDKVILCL
Method in brief: (§1)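 SRD15 cells treated with compound at varying concentrations for 16 h, final DMSO ≤0.1%; RIPA lysates (Lowry protein) immunoblotted for HMGCR, densitometry normalized to actin, DMSO set to 1; DC50 = concentration giving 50% loss versus DMSO, fitted to dose-response curve, mean of 3 independent experiments.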

[2] = biological target: T2, Sterol regulatory element-binding protein 2 (Mus musculus) (UniProt Q3U1N2); test: Activation of SREBP2 pathway in mouse primary hepatocytes assessed as increase in LDLR mRNA expression at 0.01 to 1 uM afer 16 hrs by quantitative real-time PCR analysis; type: cell-based
T2 sequence (whole entry): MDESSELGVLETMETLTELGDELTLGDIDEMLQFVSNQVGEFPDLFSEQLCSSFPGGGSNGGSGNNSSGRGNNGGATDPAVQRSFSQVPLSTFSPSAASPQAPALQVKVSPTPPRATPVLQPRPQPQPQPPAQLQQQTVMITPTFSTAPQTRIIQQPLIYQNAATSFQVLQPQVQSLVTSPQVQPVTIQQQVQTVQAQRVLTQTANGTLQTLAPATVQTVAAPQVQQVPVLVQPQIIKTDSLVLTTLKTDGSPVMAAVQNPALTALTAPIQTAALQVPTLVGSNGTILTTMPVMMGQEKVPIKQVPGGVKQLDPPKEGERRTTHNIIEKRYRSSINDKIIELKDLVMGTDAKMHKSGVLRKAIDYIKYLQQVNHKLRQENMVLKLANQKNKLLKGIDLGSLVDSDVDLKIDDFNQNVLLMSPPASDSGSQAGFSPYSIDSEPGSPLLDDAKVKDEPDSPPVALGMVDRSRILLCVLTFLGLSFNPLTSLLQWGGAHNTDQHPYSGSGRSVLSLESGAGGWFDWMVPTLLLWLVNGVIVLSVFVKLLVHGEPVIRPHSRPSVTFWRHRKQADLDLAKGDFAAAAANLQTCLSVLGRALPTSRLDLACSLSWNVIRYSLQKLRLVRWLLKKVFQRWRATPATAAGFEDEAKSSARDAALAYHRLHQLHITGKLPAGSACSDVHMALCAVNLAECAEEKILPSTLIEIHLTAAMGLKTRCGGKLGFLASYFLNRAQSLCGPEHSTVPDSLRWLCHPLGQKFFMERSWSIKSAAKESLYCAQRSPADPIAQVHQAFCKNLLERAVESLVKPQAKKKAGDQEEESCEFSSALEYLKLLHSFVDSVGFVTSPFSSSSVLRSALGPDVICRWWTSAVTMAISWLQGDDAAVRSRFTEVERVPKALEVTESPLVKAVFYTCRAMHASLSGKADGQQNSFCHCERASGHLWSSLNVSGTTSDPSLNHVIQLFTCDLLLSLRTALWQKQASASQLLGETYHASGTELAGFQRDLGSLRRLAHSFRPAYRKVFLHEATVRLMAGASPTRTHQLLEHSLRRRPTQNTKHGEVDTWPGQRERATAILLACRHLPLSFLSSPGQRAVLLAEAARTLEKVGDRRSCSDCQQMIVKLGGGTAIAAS

[3] = biological target: T2, Sterol regulatory element-binding protein 2 (Mus musculus); test: Activation of SREBP2 pathway in mouse primary hepatocytes assessed as increase in HMGCR mRNA expression at 0.01 to 1 uM afer 16 hrs by quantitative real-time PCR analysis; type: cell-based
[4] = system: Huh-7; test: Inhibition of cholesterol biosynthesis in human HuH7 cells preincubated for 14 hrs and followed by addition of 14C-acetate and measured after 2 hrs by TL method; type: functional, cell-based
Method in brief: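 Sterol-depleted Huh7 cells (Medium B plus 5% lipoprotein-deficient serum) treated at varying concentrations for 14 h, pulse-labelled with ¹⁴C-acetate 1 μCi/μL for 2 h, washed, lysed in 0.1 M NaOH; lipids separated by TLC, ¹⁴C-cholesterol read by phosphorimager, DMSO set to 1.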

[5] = biological target: T3, Thioredoxin domain-containing protein 11 (Homo sapiens) (UniProt Q6PKC3); test: Activation of TXNDC11 (unknown origin)
T3 sequence (whole entry): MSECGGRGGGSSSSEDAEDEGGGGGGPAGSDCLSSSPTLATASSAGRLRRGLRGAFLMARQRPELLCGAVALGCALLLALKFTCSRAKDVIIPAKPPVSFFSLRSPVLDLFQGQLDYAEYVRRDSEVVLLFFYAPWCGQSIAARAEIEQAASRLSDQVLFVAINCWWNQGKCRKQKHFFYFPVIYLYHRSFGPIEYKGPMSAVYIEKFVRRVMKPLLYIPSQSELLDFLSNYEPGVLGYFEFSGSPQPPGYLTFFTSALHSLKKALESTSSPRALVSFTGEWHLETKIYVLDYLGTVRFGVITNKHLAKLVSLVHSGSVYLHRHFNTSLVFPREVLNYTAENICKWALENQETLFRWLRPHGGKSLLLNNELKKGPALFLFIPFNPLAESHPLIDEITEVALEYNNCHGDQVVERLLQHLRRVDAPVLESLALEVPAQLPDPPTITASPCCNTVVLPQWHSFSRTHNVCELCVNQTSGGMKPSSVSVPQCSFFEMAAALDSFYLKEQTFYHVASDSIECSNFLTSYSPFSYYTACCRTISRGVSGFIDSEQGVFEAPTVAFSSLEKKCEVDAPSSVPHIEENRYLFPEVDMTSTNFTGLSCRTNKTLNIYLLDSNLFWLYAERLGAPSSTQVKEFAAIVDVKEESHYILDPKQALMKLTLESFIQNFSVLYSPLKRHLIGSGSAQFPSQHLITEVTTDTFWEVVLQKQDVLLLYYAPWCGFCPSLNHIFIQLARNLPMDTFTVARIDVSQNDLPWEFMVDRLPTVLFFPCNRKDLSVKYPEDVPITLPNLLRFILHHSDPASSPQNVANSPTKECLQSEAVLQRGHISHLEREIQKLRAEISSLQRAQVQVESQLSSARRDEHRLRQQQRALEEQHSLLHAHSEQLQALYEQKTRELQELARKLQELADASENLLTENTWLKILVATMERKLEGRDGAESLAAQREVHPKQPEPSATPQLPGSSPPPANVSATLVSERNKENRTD

[6] = biological target: T4, Protein cereblon/3-hydroxy-3-methylglutaryl-coenzyme A reductase (Cricetulus griseus) (UniProt P00347+G3H338); test: Protac activity at CRBN/HMGCR in Insig-1/Insig-2 deficient Chinese hamster SRD15 cells assessed as induction of HMGCR degradation at 0.01 to 1 uM after 16 hrs by immunoblotting analysis; method in brief: as §1
[7] = biological target: T4, Protein cereblon/3-hydroxy-3-methylglutaryl-coenzyme A reductase (Cricetulus griseus); test: Protac activity at CRBN/HMGCR in Insig-1/Insig-2 deficient Chinese hamster SRD15 cells assessed as induction of HMGCR degradation at 3 uM after 16 hrs by immunoblotting analysis; method in brief: as §1

SMILES	DC50 [1] [nM]	Activity [2]	Activity [3]	Activity [6]	further results
CC(C)c1c(C(=O)Nc2ccccc2)c(-c2ccccc2)c(-c2ccc(F)cc2)n1CC[C@@H](O)C[C@@H](O)CC(=O)O					inhibition [4]: Active; fold change (FC) [5]: 108
C#CCCCCOc1cccc(-c2c(C(=O)Nc3ccccc3)c(C(C)C)n(CC[C@@H](O)C[C@@H](O)CC(=O)O)c2-c2ccc(F)cc2)c1				inactive	
C#CCOc1cccc(-c2c(C(=O)Nc3ccccc3)c(C(C)C)n(CC[C@@H](O)C[C@@H](O)CC(=O)O)c2-c2ccc(F)cc2)c1				inactive	
C#CCCCOc1cccc(-c2c(C(=O)Nc3ccccc3)c(C(C)C)n(CC[C@@H](O)C[C@@H](O)CC(=O)O)c2-c2ccc(F)cc2)c1				inactive	
CC(C)c1c(C(=O)Nc2ccccc2)c(-c2cccc(OCCCCCc3cn(CCOCCOCCNc4cccc5c4C(=O)N(C4CCC(=O)NC4=O)C5=O)nn3)c2)c(-c2ccc(F)cc2)n1CC[C@@H](O)C[C@@H](O)CC(=O)O (stereo partly drawn)	> 3000				

Continued, in another order:

DC50 [1] [nM]	Activity [2]	Activity [3]	Activity [6]	SMILES	further results
300	Active	Active		CC(C)c1c(C(=O)Nc2ccccc2)c(-c2cccc(OCCCCc3cn(CCCCCCCNc4cccc5c4C(=O)N(C4CCC(=O)NC4=O)C5=O)nn3)c2)c(-c2ccc(F)cc2)n1CC[C@@H](O)C[C@@H](O)CC(=O)O (stereo partly drawn)	
200	Active	Active		CC(C)c1c(C(=O)Nc2ccccc2)c(-c2cccc(OCCCc3cn(CCCCCCCNc4cccc5c4C(=O)N(C4CCC(=O)NC4=O)C5=O)nn3)c2)c(-c2ccc(F)cc2)n1CC[C@@H](O)C[C@@H](O)CC(=O)O (stereo partly drawn)	
			inactive	C#CCCCCCOc1cccc(-c2c(C(=O)Nc3ccccc3)c(C(C)C)n(CC[C@@H](O)C[C@@H](O)CC(=O)O)c2-c2ccc(F)cc2)c1	
400	Active	Active		CC(C)c1c(C(=O)Nc2ccccc2)c(-c2cccc(OCCCCCc3cn(CCCCCCCNc4cccc5c4C(=O)N(C4CCC(=O)NC4=O)C5=O)nn3)c2)c(-c2ccc(F)cc2)n1CC[C@@H](O)C[C@@H](O)CC(=O)O (stereo partly drawn)	
300				CC(C)c1c(C(=O)Nc2ccccc2)c(-c2cccc(OCCCc3cn(CCOCCOCCOCCOCCNc4ccc5c(c4)C(=O)N(C4CCC(=O)NC4=O)C5=O)nn3)c2)c(-c2ccc(F)cc2)n1CC[C@@H](O)C[C@@H](O)CC(=O)O (stereo partly drawn)	Activity [7]: inactive
400	Active	Active		CC(C)c1c(C(=O)Nc2ccccc2)c(-c2cccc(OCCCc3cn(CCCCCCNc4cccc5c4C(=O)N(C4CCC(=O)NC4=O)C5=O)nn3)c2)c(-c2ccc(F)cc2)n1CC[C@@H](O)C[C@@H](O)CC(=O)O (stereo partly drawn)	
> 3000				CC(C)c1c(C(=O)Nc2ccccc2)c(-c2cccc(OCCCc3cn(CCCCOCC#Cc4cccc5c4CN(C4CCC(=O)NC4=O)C5=O)nn3)c2)c(-c2ccc(F)cc2)n1CC[C@@H](O)C[C@@H](O)CC(=O)O (stereo partly drawn)	
> 3000				CC(C)c1c(C(=O)Nc2ccccc2)c(-c2cccc(OCCCCCc3cn(CCOCCOCCOCCNc4ccc5c(c4)C(=O)N(C4CCC(=O)NC4=O)C5=O)nn3)c2)c(-c2ccc(F)cc2)n1CC[C@@H](O)C[C@@H](O)CC(=O)O (stereo partly drawn)	
